Measurements as given in ChEMBL document CHEMBL1926565, “Synthesis, antiproliferative activities and telomerase inhibition evaluation of novel asymmetrical 1,2-disubstituted amidoanthraquinone derivatives” (Eur J Med Chem, 2012).
Calls of active or inactive are those of the source. No cut-off for these calls is given here.

Legend:
SF-539 = assay: Cytotoxicity against human SF539 cells assessed as cellular growth at 10 uM; type: functional
Summary of the method: (§1)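 Single-dose screen run by the NCI across its 60-human-tumour-cell-line panel; growth recorded for each cell line.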

UO-31 = assay: Cytotoxicity against human UO31 cells assessed as cellular growth at 10 uM; type: functional
SF-295 = assay: Cytotoxicity against human SF295 cells assessed as cellular growth at 10 uM; type: functional; summary of the method: as §1
HL-60(TB) = assay: Cytotoxicity against human HL-60(TB) cells assessed as cellular growth at 10 uM; type: functional; summary of the method: as §1
HCT-15 = assay: Cytotoxicity against human HCT15 cells assessed as cellular growth at 10 uM; type: functional; summary of the method: as §1
OVCAR-8 = assay: Cytotoxicity against human OVCAR8 cells assessed as cellular growth at 10 uM; type: functional; summary of the method: as §1
IGROV-1 = assay: Cytotoxicity against human IGROV1 cells assessed as cellular growth at 10 uM; type: functional; summary of the method: as §1
MOLT-4 = assay: Cytotoxicity against human MOLT4 cells assessed as cellular growth at 10 uM; type: functional; summary of the method: as §1
PC-3 [1] = assay: Cytotoxicity against human PC3 cells after 48 hrs by SRB assay; type: functional, cell-based; conditions: PC-3, 48 h
Summary of the method: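 PC-3 cells grown in RPMI1640 with 10% FBS at 37 °C, 5% CO₂. Seeded in medium with 5% FBS; after 24 h, one plate fixed with 10% TCA as T₀. Compound or 0.1% DMSO vehicle added for 48 h, then TCA fixation and 0.4% SRB in 1% acetic acid. Dye solubilized in 10 mM Trizma base, absorbance read at 515 nm. IC50 is the concentration giving 50% reduction of the protein gain in controls.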

M14 = assay: Cytotoxicity against human M14 cells assessed as cellular growth at 10 uM; type: functional; summary of the method: as §1
NCI-H23 = assay: Cytotoxicity against human NCI-H23 cells assessed as cellular growth at 10 uM; type: functional; summary of the method: as §1
SK-OV-3 = assay: Cytotoxicity against human SKOV3 cells assessed as cellular growth at 10 uM; type: functional
HCT-116 = assay: Cytotoxicity against human HCT116 cells assessed as cellular growth at 10 uM; type: functional; summary of the method: as §1
[2] = Growth of human H1299 cells at 10 uM after 48 hrs by MTT assay; conditions: NCI-H1299, 48 h
EKVX = assay: Cytotoxicity against human EKVX cells assessed as cellular growth at 10 uM; type: functional; summary of the method: as §1
COLO 205 = assay: Cytotoxicity against human COLO205 cells assessed as cellular growth at 10 uM; type: functional; summary of the method: as §1
TK-10 = assay: Cytotoxicity against human TK10 cells assessed as cellular growth at 10 uM; type: functional
MCF7 = assay: Cytotoxicity against human MCF7 cells assessed as cellular growth at 10 uM; type: functional; summary of the method: as §1
Malme-3M = assay: Cytotoxicity against human MALME-3M cells assessed as cellular growth at 10 uM; type: functional; summary of the method: as §1
MDA-MB-231 = assay: Cytotoxicity against human MDA-MB-231 cells assessed as cellular growth at 10 uM; type: functional; summary of the method: as §1
HOP-62 = assay: Cytotoxicity against human HOP62 cells assessed as cellular growth at 10 uM; type: functional; summary of the method: as §1
HT-29 = assay: Cytotoxicity against human HT-29 cells assessed as cellular growth at 10 uM; type: functional; summary of the method: as §1
OVCAR-4 = assay: Cytotoxicity against human OVCAR4 cells assessed as cellular growth at 10 uM; type: functional; summary of the method: as §1
BT-549 = assay: Cytotoxicity against human BT549 cells assessed as cellular growth at 10 uM; type: functional; summary of the method: as §1
MDA-MB-435 = assay: Cytotoxicity against human MDA-MB-435 cells assessed as cellular growth at 10 uM; type: functional; summary of the method: as §1
KM12 = assay: Cytotoxicity against human KM12 cells assessed as cellular growth at 10 uM; type: functional; summary of the method: as §1
SNB-19 = assay: Cytotoxicity against human SNB19 cells assessed as cellular growth at 10 uM; type: functional
SN12C = assay: Cytotoxicity against human SN12C cells assessed as cellular growth at 10 uM; type: functional
[3] = target: Telomerase reverse transcriptase (Homo sapiens) (UniProt O14746); assay: Residual activity of human TERT in H1299 cells at 10 uM after 24 hrs by SEAP reporter gene assay
SF-268 = assay: Cytotoxicity against human SF268 cells assessed as cellular growth at 10 uM; type: functional; summary of the method: as §1
[4] = Growth of human H1299 cells at 100 uM 48 hrs by MTT assay; conditions: NCI-H1299, 48 h
NCI-H522 = assay: Cytotoxicity against human NCI-H522 cells assessed as cellular growth at 10 uM; type: functional; summary of the method: as §1
PC-3 [5] = assay: Cytotoxicity against human PC3 cells assessed as cellular growth at 10 uM; type: functional; summary of the method: as §1
NCI/ADR-RES = assay: Cytotoxicity against human NCI/ADR-RES cells assessed as cellular growth at 10 uM; type: functional; summary of the method: as §1
786-0 = assay: Cytotoxicity against human 786-0 cells assessed as cellular growth at 10 uM; type: functional; summary of the method: as §1
MDA-MB-468 = assay: Cytotoxicity against human MDA-MB-468 cells assessed as cellular growth at 10 uM; type: functional; summary of the method: as §1
[6] = target: Telomerase reverse transcriptase (Homo sapiens) (UniProt O14746); assay: Inhibition of telomerase activity in human H1299 cell free extract at 10 uM by modified TRAP assay
Summary of the method: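 TRAP assay using total cell lysate from H1299 lung cancer cells as the telomerase source, with protein measured against BSA standards. Compounds tested at 10 µM. Controls were lysate without inhibitor (positive) and RNase A-treated extract without inhibitor (negative).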

SW-620 = assay: Cytotoxicity against human SW620 cells assessed as cellular growth at 10 uM; type: functional
[7] = target: Telomerase reverse transcriptase (Homo sapiens) (UniProt O14746); assay: Residual activity of human TERT in H1299 cells at 1 uM after 24 hrs by SEAP reporter gene assay
UACC-62 = assay: Cytotoxicity against human UACC62 cells assessed as cellular growth at 10 uM; type: functional
[8] = target: Telomerase reverse transcriptase (Homo sapiens) (UniProt O14746); assay: Residual activity of human TERT in H1299 cells at 100 uM after 24 hrs by SEAP reporter gene assay
OVCAR-3 = assay: Cytotoxicity against human OVCAR3 cells assessed as cellular growth at 10 uM; type: functional; summary of the method: as §1
[9] = Growth of human H1299 cells at 1 uM after 48 hrs by MTT assay; conditions: NCI-H1299, 48 h
[10] = Cytotoxicity against human Hs 578T cells assessed as cellular growth at 10 uM; type: functional; summary of the method: as §1
UACC-257 = assay: Cytotoxicity against human UACC257 cells assessed as cellular growth at 10 uM; type: functional
CAKI-1 = assay: Cytotoxicity against human Caki1 cells assessed as cellular growth at 10 uM; type: functional; summary of the method: as §1
CCRF-CEM = assay: Cytotoxicity against human CCRF-CEM cells assessed as cellular growth at 10 uM; type: functional; summary of the method: as §1
K562 = assay: Cytotoxicity against human K562 cells assessed as cellular growth at 10 uM; type: functional; summary of the method: as §1

Sequence of Telomerase reverse transcriptase (Homo sapiens) (O14746 whole entry): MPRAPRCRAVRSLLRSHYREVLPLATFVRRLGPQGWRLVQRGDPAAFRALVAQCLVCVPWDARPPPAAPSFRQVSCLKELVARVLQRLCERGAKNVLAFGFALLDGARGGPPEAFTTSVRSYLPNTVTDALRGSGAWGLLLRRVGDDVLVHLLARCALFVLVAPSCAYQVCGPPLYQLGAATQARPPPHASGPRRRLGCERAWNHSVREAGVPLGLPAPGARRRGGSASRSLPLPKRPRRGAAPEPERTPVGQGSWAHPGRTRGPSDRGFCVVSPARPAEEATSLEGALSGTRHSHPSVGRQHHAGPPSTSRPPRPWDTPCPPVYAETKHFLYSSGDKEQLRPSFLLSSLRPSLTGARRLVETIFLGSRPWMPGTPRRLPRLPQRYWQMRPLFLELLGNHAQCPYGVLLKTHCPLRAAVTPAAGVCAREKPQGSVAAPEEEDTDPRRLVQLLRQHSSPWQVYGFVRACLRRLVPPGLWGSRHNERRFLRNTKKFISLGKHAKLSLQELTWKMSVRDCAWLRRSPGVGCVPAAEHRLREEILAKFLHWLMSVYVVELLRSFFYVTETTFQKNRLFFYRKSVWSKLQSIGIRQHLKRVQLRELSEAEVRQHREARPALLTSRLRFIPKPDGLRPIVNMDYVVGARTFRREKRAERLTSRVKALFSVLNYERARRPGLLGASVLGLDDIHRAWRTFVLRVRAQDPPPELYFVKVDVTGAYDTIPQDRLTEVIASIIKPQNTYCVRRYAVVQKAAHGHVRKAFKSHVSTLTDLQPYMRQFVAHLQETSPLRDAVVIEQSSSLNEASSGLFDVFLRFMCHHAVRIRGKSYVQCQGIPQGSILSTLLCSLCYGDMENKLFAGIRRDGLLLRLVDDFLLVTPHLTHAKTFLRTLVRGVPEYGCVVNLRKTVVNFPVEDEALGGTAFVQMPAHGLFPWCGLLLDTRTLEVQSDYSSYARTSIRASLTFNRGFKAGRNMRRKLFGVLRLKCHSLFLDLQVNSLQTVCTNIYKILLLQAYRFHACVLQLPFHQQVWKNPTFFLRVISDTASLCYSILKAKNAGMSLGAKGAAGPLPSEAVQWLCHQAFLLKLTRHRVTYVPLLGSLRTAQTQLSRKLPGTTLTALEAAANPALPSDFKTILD

`Cc1ccc(C(=O)Nc2c(NC(=O)CCl)ccc3c2C(=O)c2ccccc2C3=O)cc1` showed an Activity (SF-539) of -31.42%, an Activity (UO-31) of 42.91% and an Activity (SF-295) of 79.7%. The Activity (HL-60(TB)) was -46.88%, the Activity (HCT-15) was -50.22% and the Activity (OVCAR-8) was 8.72%. The Activity (IGROV-1) was 51.41%, the Activity (MOLT-4) was -23.17% and the IC50 (PC-3 [1]) was 3.87 µM. The Activity (M14) was -22.68%, the Activity (NCI-H23) was -85.89% and the Activity (SK-OV-3) was 106.24%. It also gave an Activity (HCT-116) of -54.27%, a growth, % of control at 10 µM [2] of 2% and an Activity (EKVX) of 88.22%. It also gave an Activity (COLO 205) of -53.43%, an Activity (TK-10) of 130.52% and an Activity (MCF7) of -79.28%. For the same molecule, the Activity (Malme-3M) was -22.41%, the Activity (MDA-MB-231) was 24.67% and the Activity (HOP-62) was -28.62%. For the same molecule, the Activity (HT-29) was 3.37%, the Activity (OVCAR-4) was 34.52% and the Activity (BT-549) was 28.19%. It also gave an Activity (MDA-MB-435) of 4.82%, an Activity (KM12) of -19.53% and an Activity (SNB-19) of 88.4%. It also gave an Activity (SN12C) of -81.02%, a residual activity [3] of 0% and an Activity (SF-268) of 14.63%. The growth, % of control at 100 µM [4] was 0%, the Activity (NCI-H522) was 57.88% and the Activity (PC-3 [5]) was 6.81%. The Activity (NCI/ADR-RES) was 72.17%, the Activity (786-0) was 11.3% and the Activity (MDA-MB-468) was -83.42%. For the same molecule, the inhibition [6] was “inactive”, the Activity (SW-620) was -43.27% and the residual activity [7] was 109%. For the same molecule, the Activity (UACC-62) was -67.8%, the residual activity [8] was 0% and the Activity (OVCAR-3) was -92.86%. The growth, % of control at 1 µM [9] was 103%.

`Cc1ccc(C(=O)Nc2c(NC(=O)CN3CCCC3)ccc3c2C(=O)c2ccccc2C3=O)cc1` showed an Activity (SF-539) of 81.29%, an Activity (UO-31) of 69.24% and an Activity (SF-295) of 68.97%. It also gave an Activity (HL-60(TB)) of 96.11%, an Activity (HCT-15) of 73.22% and an Activity (OVCAR-8) of 65.02%. The Activity (IGROV-1) was 106.07%, the Activity (MOLT-4) was 48.2% and the IC50 (PC-3 [1]) was 17.6 µM. The Activity (M14) was 88.01%, the Activity [10] was 69.39% and the Activity (NCI-H23) was 73.29%. The Activity (SK-OV-3) was 82.13%, the Activity (HCT-116) was 58.46% and the growth, % of control at 10 µM [2] was 69%. The Activity (EKVX) was 65.93%, the Activity (COLO 205) was 65.6% and the Activity (TK-10) was 86.85%. The Activity (MCF7) was 70.79%, the Activity (Malme-3M) was 82.24% and the Activity (MDA-MB-231) was 73.34%. It also gave an Activity (HOP-62) of 113.43%, an Activity (HT-29) of 31.34% and an Activity (OVCAR-4) of 47.06%. For the same molecule, the Activity (BT-549) was 81.58%, the Activity (MDA-MB-435) was 79.14% and the Activity (KM12) was 51.05%. For the same molecule, the Activity (SNB-19) was 108.22%, the Activity (SN12C) was 74.82% and the Activity (UACC-257) was 92.83%. The residual activity [3] was 59%, the Activity (SF-268) was 86.17% and the Activity (CAKI-1) was 55.64%. The growth, % of control at 100 µM [4] was 5%, the Activity (NCI-H522) was 103.02% and the Activity (PC-3 [5]) was 75%. For the same molecule, the Activity (NCI/ADR-RES) was 50.86%, the Activity (786-0) was 65.15% and the Activity (MDA-MB-468) was 69.27%. For the same molecule, the inhibition [6] was “inactive”, the Activity (SW-620) was 82.29% and the Activity (CCRF-CEM) was 39.61%. The Activity (K562) was 40.86%, the residual activity [7] was 81% and the Activity (UACC-62) was 76.82%. For the same molecule, the residual activity [8] was 3%, the Activity (OVCAR-3) was 77.82% and the growth, % of control at 1 µM [9] was 88%.
